# Experimental data published in ChEMBL document CHEMBL1143736, “Synthesis and antimycobacterial activity of 4-(5-substituted-1,3,4-oxadiazol-2-yl)pyridines” (Bioorg Med Chem, 2007).
# Tests used:
# Format in all cases: functional
# [1] = tested on: Mycobacterium tuberculosis; experiment: Antimycobacterial activity against streptomycin, isoniazid, rifampicin, pyrazinamide-resistant Mycobacterium tuberculosis CIBIN 234 isolates
# Summary of the method: (§1)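 Modified microplate Alamar Blue assay (MABA). Inoculum came from a log-phase culture matched to McFarland 1, diluted 1:50 in Middlebrook 7H9 to 6 × 10^6 CFU/mL, and prepared just before inoculation.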
# [2] = tested on: Mycobacterium tuberculosis; experiment: Antimycobacterial activity against streptomycin and isoniazid-resistant Mycobacterium tuberculosis CIBIN 675 isolates; summary of the method: as §1
# [3] = tested on: Mycobacterium tuberculosis; experiment: Antimycobacterial activity against streptomycin, isoniazid, ethambutol-resistant Mycobacterium tuberculosis CIBIN 112 isolates; summary of the method: as §1
Structure (SMILES),MIC [1] [µM],MIC [2],MIC [3] [µM]
Cc1nnc(-c2ccncc2)o1,49.7,49.7 µM,49.7
ClCc1nnc(-c2ccncc2)o1,41,41 µM,41
CCCCCCCCCCCCCCCc1nnc(-c2ccncc2)o1,22.4,11.2 µM,2.8
c1cc(-c2nnc(-c3ccncc3)o2)ccn1,35.7,35.7 µM,35.7
CCCCCCCCCCCCCCCCCc1nnc(-c2ccncc2)o1,20.8,10.4 µM,2.59
O=[N+]([O-])c1ccc(-c2nnc(-c3ccncc3)o2)cc1,29.9,29.9 µM,29.9
O=[N+]([O-])c1cc(-c2nnc(-c3ccncc3)o2)cc([N+](=O)[O-])c1,25.5,25.5 µM,12.8
CN(C)c1ccc(-c2nnc(-c3ccncc3)o2)cc1,30,30 µM,30
FC(F)(F)c1nnc(-c2ccncc2)o1,37.2,37.2 µM,37.2
O=[N+]([O-])c1ccccc1-c1nnc(-c2ccncc2)o1,29.9,29.9 µM,29.9
COc1cc(-c2nnc(-c3ccncc3)o2)cc(OC)c1OC,28.2,28.2 µM,14.1
c1ccc(-c2nnc(-c3ccncc3)o2)cc1,35.9,35.9 mg/L,35.9
CN[C@@H]1[C@H](O[C@H]2[C@H](O[C@H]3[C@H](O)[C@@H](O)[C@H](N=C(N)N)[C@@H](O)[C@@H]3N=C(N)N)O[C@@H](C)[C@]2(O)C=O)O[C@@H](CO)[C@H](O)[C@H]1O (stereo in doubt) [STREPTOMYCIN],55,6.87 µM,55
CC[C@@H](CO)NCCN[C@@H](CC)CO [ETHAMBUTOL],,,78.3
NNC(=O)c1ccncc1 [ISONIAZID],58.4,29.2 µM,29.2
CO[C@H]1/C=C/O[C@@]2(C)Oc3c(C)c(O)c4c(O)c(c(/C=N/N5CCN(C)CC5)c(O)c4c3C2=O)NC(=O)/C(C)=C\C=C\[C@H](C)[C@H](O)[C@@H](C)[C@@H](O)[C@@H](C)[C@H](OC(C)=O)[C@@H]1C [RIFAMPIN],122,0.94 µM,3.79
